Laboratory results: ChEMBL document CHEMBL2176931, “Plakilactones from the marine sponge Plakinastrella mamillaris. Discovery of a new class of marine ligands of peroxisome proliferator-activated receptor γ” (J Med Chem, 2012)
Calls of active or inactive are those of the source. The rule behind the calls is not given here.

Tests used:
[1] = target: T1, Peroxisome proliferator-activated receptor gamma (Homo sapiens) (UniProt P37231); assay: Covalent binding affinity to N-terminal His6-tagged PPARgamma ligand binding domain (195 to 477 amino acid residues) at 20 uM after 60 to 180 mins by RP-LC-MS analysis
T1 sequence (whole entry): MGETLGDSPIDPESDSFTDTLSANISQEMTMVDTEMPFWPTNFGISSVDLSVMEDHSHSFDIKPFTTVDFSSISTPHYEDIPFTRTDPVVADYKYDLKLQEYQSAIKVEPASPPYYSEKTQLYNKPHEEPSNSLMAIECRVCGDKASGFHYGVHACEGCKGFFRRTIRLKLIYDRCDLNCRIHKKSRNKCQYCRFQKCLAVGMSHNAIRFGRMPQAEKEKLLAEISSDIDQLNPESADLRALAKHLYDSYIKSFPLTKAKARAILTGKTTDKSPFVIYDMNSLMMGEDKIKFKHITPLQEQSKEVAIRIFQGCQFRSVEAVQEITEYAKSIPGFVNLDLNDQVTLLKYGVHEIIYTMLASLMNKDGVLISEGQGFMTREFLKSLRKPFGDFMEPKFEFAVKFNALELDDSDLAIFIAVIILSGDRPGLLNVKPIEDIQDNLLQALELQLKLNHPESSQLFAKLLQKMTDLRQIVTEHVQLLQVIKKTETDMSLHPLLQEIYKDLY
Outline: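 PPARγ-LBD (1 μM) incubated with compound (20 μM) in PBS pH 7.5 at 37 °C for 60 and 180 min; aliquots analysed by RP-LC-MS on C4 column, 20–70% aqueous acetonitrile gradient with 0.05% TFA/1% formic acid over 25 min, spectra m/z 1500–3000.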

[2] = target: T1, Peroxisome proliferator-activated receptor gamma (Homo sapiens); assay: Transactivation of GAL4-fused PPARgamma ligand binding domain transfected in human HepG2 cells at 10 uM after 18 hrs by luciferase reporter gene assay; assay type: cell-based
[3] = target: T1, Peroxisome proliferator-activated receptor gamma (Homo sapiens); assay: Transactivation of PPARgamma in human HepG2 cells assessed as induction of PEPCK mRNA expression at 10 uM after 18 hrs by RT-PCR analysis relative to untreated control; assay type: cell-based
Outline: (§1)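 Serum-starved HepG2 cells (E-MEM, 10% FBS at maintenance, 37 °C) treated 18 h with 10 μM compound; total RNA by TRIzol, DNase I, random-primed RT; SYBR Green qPCR, 40 cycles; normalized to GAPDH, relative to untreated cells set to 1; triplicate, experiment repeated twice.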

[4] = target: T2, Peroxisome proliferator-activated receptor alpha (Homo sapiens) (UniProt Q07869); assay: Transactivation of GAL4-fused PPARalpha ligand binding domain transfected in human HepG2 cells at 10 uM after 18 hrs by luciferase reporter gene assay; assay type: cell-based
T2 sequence (whole entry): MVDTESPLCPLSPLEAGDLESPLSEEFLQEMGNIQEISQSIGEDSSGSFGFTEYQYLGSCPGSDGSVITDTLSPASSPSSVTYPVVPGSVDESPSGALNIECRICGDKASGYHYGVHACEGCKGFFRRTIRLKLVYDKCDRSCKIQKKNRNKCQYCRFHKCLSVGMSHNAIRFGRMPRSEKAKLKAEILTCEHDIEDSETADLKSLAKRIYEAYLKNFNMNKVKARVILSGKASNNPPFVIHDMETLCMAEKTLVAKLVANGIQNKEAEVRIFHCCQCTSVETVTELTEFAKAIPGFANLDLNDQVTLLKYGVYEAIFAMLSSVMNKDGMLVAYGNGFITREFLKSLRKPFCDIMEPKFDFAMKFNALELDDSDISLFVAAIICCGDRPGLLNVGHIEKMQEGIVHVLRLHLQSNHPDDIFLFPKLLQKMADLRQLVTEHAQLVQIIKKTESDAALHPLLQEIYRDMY

[5] = target: T3, Peroxisome proliferator-activated receptor delta (Homo sapiens) (UniProt Q03181); assay: Transactivation of GAL4-fused PPARbeta ligand binding domain transfected in human HepG2 cells at 10 uM after 18 hrs by luciferase reporter gene assay; assay type: cell-based
T3 sequence (whole entry): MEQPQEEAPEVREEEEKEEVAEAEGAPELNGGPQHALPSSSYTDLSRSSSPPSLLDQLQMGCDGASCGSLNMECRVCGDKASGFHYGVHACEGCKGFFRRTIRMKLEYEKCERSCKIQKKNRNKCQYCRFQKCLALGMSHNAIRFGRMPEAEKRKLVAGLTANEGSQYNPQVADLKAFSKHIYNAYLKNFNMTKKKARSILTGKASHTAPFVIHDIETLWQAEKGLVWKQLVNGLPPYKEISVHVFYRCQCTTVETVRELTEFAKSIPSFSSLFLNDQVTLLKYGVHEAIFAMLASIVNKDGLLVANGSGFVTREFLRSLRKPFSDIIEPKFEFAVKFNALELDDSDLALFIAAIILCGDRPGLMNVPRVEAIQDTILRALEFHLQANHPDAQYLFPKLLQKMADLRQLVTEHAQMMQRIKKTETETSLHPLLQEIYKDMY

[6] = target: T1, Peroxisome proliferator-activated receptor gamma (Homo sapiens); assay: Transactivation of PPARgamma in human HepG2 cells assessed as induction of CD36 mRNA expression at 10 uM after 18 hrs by RT-PCR analysis relative to untreated control; assay type: cell-based; outline: as §1
[7] = target: T1, Peroxisome proliferator-activated receptor gamma (Homo sapiens); assay: Transactivation of PPARgamma in human HepG2 cells assessed as induction of SCD1 mRNA expression at 10 uM after 18 hrs by RT-PCR analysis relative to untreated control; assay type: cell-based; outline: as §1
[8] = target: T4, Peroxisome proliferator-activated receptor gamma (Homo sapiens, UniProt P37231); assay: (§2) Transactivation of GAL4-fused PPARgamma ligand binding domain transfected in human HepG2 cells by luciferase reporter gene assay; assay type: cell-based
T4 sequence (P37231 whole entry): T1 sequence (whole entry)
Outline: (§3)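 GAL4–PPARγ LBD luciferase transactivation in HepG2 cells; concentration–response at 1, 10 and 50 μM (rosiglitazone 10, 100, 500 nM); luciferase measured in cell extracts; relative EC50 estimated from curves; mean ± SE of three experiments.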

[9] = target: T1, Peroxisome proliferator-activated receptor gamma (Homo sapiens); assay: as §2; assay type: cell-based; outline: as §3
[10] = target: T1, Peroxisome proliferator-activated receptor gamma (Homo sapiens); assay: Covalent binding affinity to N-terminal His6-tagged PPARgamma ligand binding domain (195 to 477 amino acid residues) by MALDI-MS and MALDI-MS/MS method
Outline: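 Protein–ligand adduct digested with trypsin (E:S 1:100, 1 h, 37 °C), desalted on C18 ZIP-TIP, analysed by MALDI-MS in reflectron positive mode with α-cyano-4-hydroxycinnamic acid matrix, m/z 700–5000; peptide numbering per full-length PPARγ.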

[11] = target: T1, Peroxisome proliferator-activated receptor gamma (Homo sapiens); assay: Antagonist activity at GAL4-fused PPARgamma ligand binding domain transfected in human HepG2 cells assessed as decrease in rosiglitazone-induced transactivation at 50 uM after 18 hrs by luciferase reporter gene assay; assay type: cell-based
[12] = target: T1, Peroxisome proliferator-activated receptor gamma (Homo sapiens); assay: Transactivation of PPARgamma in human THP1 cells assessed as decrease in LPS-induced IL6 mRNA expression at 10 uM preincubated for 3 hrs prior to LPS challenge measured after 18 hrs by RT-PCR analysis relative to untreated control; assay type: cell-based; details: THP-1
Outline: (§4)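 Serum-starved THP-1 cells pretreated 3 h with 10 μM compound (rosiglitazone 100 nM reference), then LPS 1 μg/mL for 18 h; total RNA SYBR Green real-time PCR, GAPDH-normalized, expressed relative to untreated cells set to 1; triplicate, repeated twice.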

[13] = target: T1, Peroxisome proliferator-activated receptor gamma (Homo sapiens); assay: Transactivation of PPARgamma in human THP1 cells assessed as decrease in LPS-induced MCP1 mRNA expression at 10 uM preincubated for 3 hrs prior to LPS challenge measured after 18 hrs by RT-PCR analysis relative to untreated control; assay type: cell-based; details: THP-1; outline: as §4

Activity [2]	Activity [4]	Activity [5]	Structure (SMILES)	also measured
inactive			CCC1=C[C@@](CC)(C[C@@H](CC)CCC(C)=O)O/C1=C\C(=O)OC	Activity [1]: inactive
Active	inactive	inactive	CCC1=C[C@@](CC)(C[C@H](/C=C/C(C)=O)CC)OC1=O	Activity [3]: inactive; Activity [6]: Active; Activity [7]: Active; Activity [1]: Active; EC50 [8]: 2 µM; Activity [9]: Dose-dependent effect
	inactive	inactive	CC/C=C/[C@H](CC)C[C@]1(CC)C=C(CC)C(=O)O1	
	inactive	inactive	CCC1=C[C@@](CC)(C/C(=C\[C@H](O)CC)CC)OC1=O	
Active	inactive	inactive	CCC1=C[C@@](CC)(C[C@H](/C=C/C(C)=O)CC)O/C1=C\C(=O)OC	Activity [3]: Active; Activity [6]: inactive; Activity [10]: Active; Activity [7]: Active; Activity [1]: Active; EC50 [8]: 5 µM; Activity [9]: Dose-dependent effect
	inactive	inactive	CCC1=C[C@@](CC)(C[C@H](/C=C/[C@@H](C)O)CC)OC1=O	
	inactive	inactive	CCCC[C@H](CC)C[C@]1(CC)C=C(CC)/C(=C/C(=O)OC)O1	Activity [11]: Active
	inactive	inactive	CCC1=C[C@@](CC)(C/C(=C\[C@@H](O)CC)CC)OC1=O	
	inactive	inactive	CCCC[C@H](CC)C[C@]1(CC)C=C(CC)C(=O)O1	
Active	inactive	inactive	CCC1=C[C@@](CC)(C[C@H](/C=C/[C@H](C)O)CC)O/C1=C\C(=O)OC	Activity [3]: Active; Activity [12]: Active; Activity [13]: Active; Activity [6]: Active; Activity [7]: Active; EC50 [8]: 10 µM; Activity [9]: Dose-dependent effect
	inactive	inactive	CC/C=C/[C@H](CC)C[C@]1(CC)C=C(CC)/C(=C/C(=O)OC)O1	Activity [11]: Active
	inactive	inactive	CCC1=C[C@@](CC)(C/C(=C/[C@@H](O)CC)CC)O/C1=C\C(=O)OC	
inactive			CCC1=C[C@@](CC)(C[C@@H](CC)CCC(C)=O)OC1=O	Activity [1]: inactive
	inactive	inactive	CCC1=C[C@@](CC)(C/C(=C/[C@@H](O)CC)CC)OC1=O	

Structure (SMILES)	Activity [2]	Activity [4]	Activity [5]	also measured
CC[C@@H]1C[C@@]2(CC)O/C(=C\C(=O)OC)[C@@]3(CC)OO[C@H]([C@@H](C)O)[C@@H]1[C@@H]23		inactive	inactive	
